Data from ChEMBL document CHEMBL1641426, “Microwave assisted one pot synthesis of some novel 2,5-disubstituted 1,3,4-oxadiazoles as antifungal agents” (2011).
Values after ≈ are worked out from the molar mass of the structure shown. Active and inactive are the calls of the source. No cut-off for these calls is given here.

Assays:
Candida albicans [1] = assay: Antifungal activity against Candida albicans assessed as macroscopically visible colonies upto 200 ug/ml after 48 and 72 hrs by standard agar dilution method; assay type: functional, organism-based
Method in brief: (§1)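 MIC by standard agar method. Tested against Candida albicans, Fusarium oxysporum, Aspergillus flavus, Aspergillus niger and Cryptococcus neoformans. Dimethyl sulfoxide served as solvent control, and miconazole and fluconazole served as reference standards.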

Aspergillus flavus = assay: Antifungal activity against Aspergillus flavus assessed as macroscopically visible colonies after 48 and 72 hrs by standard agar dilution method; assay type: functional; method in brief: as §1
Aspergillus niger [2] = assay: Antifungal activity against Aspergillus niger assessed as macroscopically visible colonies after 48 and 72 hrs by standard agar dilution method; assay type: functional; method in brief: as §1
Fusarium oxysporum = assay: Antifungal activity against Fusarium oxysporum assessed as macroscopically visible colonies after 48 and 72 hrs by standard agar dilution method; assay type: functional; method in brief: as §1
Cryptococcus neoformans [3] = assay: Antifungal activity against Cryptococcus neoformans assessed as appearance of macroscopically visible colonies upto 200 ug/ml after 48 and 72 hrs by standard agar dilution method; assay type: functional, organism-based; method in brief: as §1
Candida albicans [4] = assay: Antifungal activity against Candida albicans assessed as macroscopically visible colonies after 48 and 72 hrs by standard agar dilution method; assay type: functional; method in brief: as §1
Cryptococcus neoformans [5] = assay: Antifungal activity against Cryptococcus neoformans assessed as appearance of macroscopically visible colonies after 48 and 72 hrs by standard agar dilution method; assay type: functional; method in brief: as §1
Aspergillus niger [6] = assay: Antifungal activity against Aspergillus niger assessed as macroscopically visible colonies upto 200 ug/ml after 48 and 72 hrs by standard agar dilution method; assay type: functional, organism-based; method in brief: as §1

Structure (SMILES): O=C(c1ccccc1)N1CCC(n2cc(-c3nnc(-c4ccccc4)o3)nn2)CC1
- Activity (Candida albicans [1]): inactive
- MIC (Aspergillus flavus): 150 µg/mL (≈ 375 µM)
- MIC (Aspergillus niger [2]): 175 µg/mL (≈ 437 µM)
- MIC (Fusarium oxysporum): 100 µg/mL (≈ 250 µM)
- Activity (Cryptococcus neoformans [3]): inactive

Structure (SMILES): CC(=O)N1CCC(n2cc(-c3nnc(-c4cccc(C)c4)o3)nn2)CC1
- MIC (Candida albicans [4]): 45 µg/mL (≈ 128 µM)
- MIC (Aspergillus flavus): 35 µg/mL (≈ 99.3 µM)
- MIC (Aspergillus niger [2]): 40 µg/mL (≈ 114 µM)
- MIC (Fusarium oxysporum): 40 µg/mL (≈ 114 µM)
- Activity (Cryptococcus neoformans [3]): inactive

Structure (SMILES): CC(=O)N1CCC(n2cc(-c3nnc(-c4cccc(Cl)c4)o3)nn2)CC1
- MIC (Candida albicans [4]): 35 µg/mL (≈ 93.9 µM)
- MIC (Aspergillus flavus): 20 µg/mL (≈ 53.6 µM)
- MIC (Aspergillus niger [2]): 25 µg/mL (≈ 67.1 µM)
- MIC (Fusarium oxysporum): 30 µg/mL (≈ 80.5 µM)
- Activity (Cryptococcus neoformans [3]): inactive

Structure (SMILES): CN1CCC(n2cc(-c3nnc(-c4ccccc4)o3)nn2)CC1
- MIC (Candida albicans [4]): 70 µg/mL (≈ 226 µM)
- MIC (Aspergillus flavus): 60 µg/mL (≈ 193 µM)
- MIC (Cryptococcus neoformans [5]): 90 µg/mL (≈ 290 µM)
- MIC (Aspergillus niger [2]): 80 µg/mL (≈ 258 µM)
- MIC (Fusarium oxysporum): 70 µg/mL (≈ 226 µM)

Structure (SMILES): Cc1cccc(-c2nnc(-c3cn(C4CCN(C(=O)c5ccccc5)CC4)nn3)o2)c1
- Activity (Candida albicans [1]): inactive
- MIC (Aspergillus flavus): 150 µg/mL (≈ 362 µM)
- Activity (Aspergillus niger [6]): inactive
- MIC (Fusarium oxysporum): 100 µg/mL (≈ 241 µM)
- Activity (Cryptococcus neoformans [3]): inactive

Structure (SMILES): COc1cccc(-c2nnc(-c3cn(C4CCN(C)CC4)nn3)o2)c1
- MIC (Candida albicans [4]): 60 µg/mL (≈ 176 µM)
- MIC (Aspergillus flavus): 50 µg/mL (≈ 147 µM)
- MIC (Cryptococcus neoformans [5]): 80 µg/mL (≈ 235 µM)
- MIC (Aspergillus niger [2]): 70 µg/mL (≈ 206 µM)
- MIC (Fusarium oxysporum): 65 µg/mL (≈ 191 µM)

Structure (SMILES): CC(C)(C)OC(=O)N1CCC(n2cc(-c3nnc(-c4ccccc4)o3)nn2)CC1
- MIC (Candida albicans [4]): 100 µg/mL (≈ 252 µM)
- MIC (Aspergillus flavus): 100 µg/mL (≈ 252 µM)
- MIC (Aspergillus niger [2]): 150 µg/mL (≈ 378 µM)
- MIC (Fusarium oxysporum): 125 µg/mL (≈ 315 µM)
- Activity (Cryptococcus neoformans [3]): inactive

Structure (SMILES): OC(Cn1cncn1)(Cn1cncn1)c1ccc(F)cc1F [FLUCONAZOLE]
- MIC (Candida albicans [4]): 5 µg/mL (≈ 16.3 µM)
- MIC (Aspergillus flavus): 5 µg/mL (≈ 16.3 µM)
- MIC (Cryptococcus neoformans [5]): 5 µg/mL (≈ 16.3 µM)
- MIC (Aspergillus niger [2]): 10 µg/mL (≈ 32.7 µM)
- MIC (Fusarium oxysporum): 5 µg/mL (≈ 16.3 µM)

Structure (SMILES): CS(=O)(=O)N1CCC(n2cc(-c3nnc(-c4cccc(Cl)c4)o3)nn2)CC1
- MIC (Candida albicans [4]): 25 µg/mL (≈ 61.1 µM)
- MIC (Aspergillus flavus): 15 µg/mL (≈ 36.7 µM)
- MIC (Cryptococcus neoformans [5]): 50 µg/mL (≈ 122 µM)
- MIC (Aspergillus niger [2]): 20 µg/mL (≈ 48.9 µM)
- MIC (Fusarium oxysporum): 25 µg/mL (≈ 61.1 µM)

Structure (SMILES): Clc1ccc(COC(Cn2ccnc2)c2ccc(Cl)cc2Cl)c(Cl)c1 (stereo not given) [MICONAZOLE]
- MIC (Candida albicans [4]): 25 µg/mL (≈ 60.1 µM)
- MIC (Aspergillus flavus): 12.5 µg/mL (≈ 30 µM)
- MIC (Cryptococcus neoformans [5]): 25 µg/mL (≈ 60.1 µM)
- MIC (Aspergillus niger [2]): 12.5 µg/mL (≈ 30 µM)
- MIC (Fusarium oxysporum): 25 µg/mL (≈ 60.1 µM)

Structure (SMILES): c1ccc(-c2nnc(-c3cn(C4CCNCC4)nn3)o2)cc1
- MIC (Candida albicans [4]): 80 µg/mL (≈ 270 µM)
- MIC (Aspergillus flavus): 90 µg/mL (≈ 304 µM)
- MIC (Cryptococcus neoformans [5]): 150 µg/mL (≈ 506 µM)
- MIC (Aspergillus niger [2]): 125 µg/mL (≈ 422 µM)
- MIC (Fusarium oxysporum): 85 µg/mL (≈ 287 µM)

Structure (SMILES): O=C(c1ccc(Cl)cc1)N1CCC(n2cc(-c3nnc(-c4ccccc4)o3)nn2)CC1
- MIC (Candida albicans [4]): 150 µg/mL (≈ 345 µM)
- MIC (Aspergillus flavus): 90 µg/mL (≈ 207 µM)
- MIC (Aspergillus niger [2]): 100 µg/mL (≈ 230 µM)
- MIC (Fusarium oxysporum): 90 µg/mL (≈ 207 µM)
- Activity (Cryptococcus neoformans [3]): inactive

Structure (SMILES): CCN1CCC(n2cc(-c3nnc(-c4cccc(O)c4)o3)nn2)CC1
- MIC (Candida albicans [4]): 35 µg/mL (≈ 103 µM)
- MIC (Aspergillus flavus): 20 µg/mL (≈ 58.8 µM)
- MIC (Cryptococcus neoformans [5]): 60 µg/mL (≈ 176 µM)
- MIC (Aspergillus niger [2]): 20 µg/mL (≈ 58.8 µM)
- MIC (Fusarium oxysporum): 35 µg/mL (≈ 103 µM)

Structure (SMILES): CN1CCC(n2cc(-c3nnc(-c4cccc(O)c4)o3)nn2)CC1
- MIC (Candida albicans [4]): 40 µg/mL (≈ 123 µM)
- MIC (Aspergillus flavus): 25 µg/mL (≈ 76.6 µM)
- MIC (Aspergillus niger [2]): 35 µg/mL (≈ 107 µM)
- MIC (Fusarium oxysporum): 35 µg/mL (≈ 107 µM)
- Activity (Cryptococcus neoformans [3]): inactive

Structure (SMILES): CCN1CCC(n2cc(-c3nnc(-c4ccccc4)o3)nn2)CC1
- MIC (Candida albicans [4]): 55 µg/mL (≈ 170 µM)
- MIC (Aspergillus flavus): 60 µg/mL (≈ 185 µM)
- MIC (Cryptococcus neoformans [5]): 80 µg/mL (≈ 247 µM)
- MIC (Aspergillus niger [2]): 80 µg/mL (≈ 247 µM)
- MIC (Fusarium oxysporum): 50 µg/mL (≈ 154 µM)

Structure (SMILES): CCN1CCC(n2cc(-c3nnc(-c4cccc(OC)c4)o3)nn2)CC1
- MIC (Candida albicans [4]): 50 µg/mL (≈ 141 µM)
- MIC (Aspergillus flavus): 50 µg/mL (≈ 141 µM)
- MIC (Cryptococcus neoformans [5]): 100 µg/mL (≈ 282 µM)
- MIC (Aspergillus niger [2]): 75 µg/mL (≈ 212 µM)
- MIC (Fusarium oxysporum): 60 µg/mL (≈ 169 µM)

Structure (SMILES): CS(=O)(=O)N1CCC(n2cc(-c3nnc(-c4cccc([N+](=O)[O-])c4)o3)nn2)CC1
- MIC (Candida albicans [4]): 40 µg/mL (≈ 95.4 µM)
- MIC (Aspergillus flavus): 50 µg/mL (≈ 119 µM)
- MIC (Cryptococcus neoformans [5]): 90 µg/mL (≈ 215 µM)
- MIC (Aspergillus niger [2]): 70 µg/mL (≈ 167 µM)
- MIC (Fusarium oxysporum): 55 µg/mL (≈ 131 µM)

Structure (SMILES): CS(=O)(=O)N1CCC(n2cc(-c3nnc(-c4ccccc4)o3)nn2)CC1
- MIC (Candida albicans [4]): 35 µg/mL (≈ 93.5 µM)
- MIC (Aspergillus flavus): 45 µg/mL (≈ 120 µM)
- MIC (Cryptococcus neoformans [5]): 55 µg/mL (≈ 147 µM)
- MIC (Aspergillus niger [2]): 40 µg/mL (≈ 107 µM)
- MIC (Fusarium oxysporum): 40 µg/mL (≈ 107 µM)

Structure (SMILES): CN1CCC(n2cc(-c3nnc(-c4cccc(Cl)c4)o3)nn2)CC1
- MIC (Candida albicans [4]): 55 µg/mL (≈ 160 µM)
- MIC (Aspergillus flavus): 40 µg/mL (≈ 116 µM)
- MIC (Cryptococcus neoformans [5]): 150 µg/mL (≈ 435 µM)
- MIC (Aspergillus niger [2]): 45 µg/mL (≈ 131 µM)
- MIC (Fusarium oxysporum): 50 µg/mL (≈ 145 µM)

Structure (SMILES): CCN1CCC(n2cc(-c3nnc(-c4cccc(Cl)c4)o3)nn2)CC1
- MIC (Candida albicans [4]): 40 µg/mL (≈ 111 µM)
- MIC (Aspergillus flavus): 25 µg/mL (≈ 69.7 µM)
- MIC (Cryptococcus neoformans [5]): 50 µg/mL (≈ 139 µM)
- MIC (Aspergillus niger [2]): 50 µg/mL (≈ 139 µM)
- MIC (Fusarium oxysporum): 35 µg/mL (≈ 97.5 µM)

Structure (SMILES): CS(=O)(=O)N1CCC(n2cc(-c3nnc(-c4cccc(O)c4)o3)nn2)CC1
- MIC (Candida albicans [4]): 30 µg/mL (≈ 76.8 µM)
- MIC (Aspergillus flavus): 15 µg/mL (≈ 38.4 µM)
- MIC (Cryptococcus neoformans [5]): 100 µg/mL (≈ 256 µM)
- MIC (Aspergillus niger [2]): 15 µg/mL (≈ 38.4 µM)
- MIC (Fusarium oxysporum): 25 µg/mL (≈ 64 µM)
